# Assays:
# [1] = Metabolic stability in human liver microsomes after 10 mins; assay type: ADME, Microsome; conditions: read-out: Stability
# [2] = Metabolic stability in rat liver microsomes after 10 mins; assay type: ADME, Microsome; conditions: read-out: Stability
# [3] = (§1) Permeability across monolayer of human Caco-2 cell; assay type: ADME, cell-based; conditions: read-out: permeability
# [4] = test system: Human immunodeficiency virus 1; experiment: Antiviral activity against HIV1 infected HeLa67 after 3 days by luciferase reporter assay; assay type: functional, organism-based; conditions: Human immunodeficiency virus 1, HeLa67, 72 h
# [5] = Cytotoxicity against human HeLa67 cell after 3 days by XTT assay; assay type: cell-based; conditions: HeLa67 cells
# Method in brief: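 HeLa67 cells exposed to test compounds in parallel with the antiviral assay; XTT read-out 3 days after compound addition, giving CC50.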
# Caco-2 = experiment: as §1; assay type: ADME, cell-based
Compound,remaining at 10 min [1],remaining at 10 min [2],Papp [3],EC50 [4],permeability (Caco-2),CC50 at 72 h [5]
O=C(C(=O)N1CCN(C(=O)c2ccccc2)CC1)c1c[nH]c2cccc(F)c12,98%,51%,4.7 ×10⁻⁶ cm/s,–,–,–
COc1cccc2[nH]cc(C(=O)C(=O)N3CCN(C(=O)c4ccccc4)CC3)c12,100%,88%,4.3 ×10⁻⁶ cm/s,–,–,–
CC(C)C1CN(C(=O)C(=O)c2c[nH]c3cccc(F)c23)CCN1C(=O)c1ccccc1 (stereo not drawn),63%,39%,16.1 ×10⁻⁶ cm/s,–,–,–
CN(CCN(C)C(=O)c1ccccc1)C(=O)C(=O)c1c[nH]c2cccc(F)c12,–,–,–,> 50 µM,–,> 300 µM
CC(C)(C)C1CN(C(=O)c2ccccc2)CCN1C(=O)C(=O)c1c[nH]c2cccc(F)c12 (stereo not drawn),68%,49%,17 ×10⁻⁶ cm/s,–,–,–
CCCCCC1CN(C(=O)C(=O)c2c[nH]c3cccc(F)c23)CCN1C(=O)c1ccccc1 (stereo not drawn),45%,3%,6.9 ×10⁻⁶ cm/s,–,–,–
C[C@H]1CN(C(=O)c2ccccc2)CCN1C(=O)C(=O)c1c[nH]c2cccc(F)c12,85%,32%,8.8 ×10⁻⁶ cm/s,–,–,–
CCC1CN(C(=O)C(=O)c2c[nH]c3cccc(F)c23)CCN1C(=O)c1ccccc1 (stereo not drawn),63%,25%,17.1 ×10⁻⁶ cm/s,–,–,–
C[C@@H]1CN(C(=O)c2ccccc2)[C@@H](C)CN1C(=O)C(=O)c1c[nH]c2cccc(F)c12,43%,0%,5 ×10⁻⁶ cm/s,–,–,–
O=C(NCCNC(=O)c1ccccc1)C(=O)c1c[nH]c2cccc(F)c12,–,–,–,> 50 µM,–,> 300 µM
CCC1CN(C(=O)c2ccccc2)CCN1C(=O)C(=O)c1c[nH]c2cccc(F)c12 (stereo not drawn),55%,8%,15 ×10⁻⁶ cm/s,–,–,–
CC(C)CC1CN(C(=O)C(=O)c2c[nH]c3cccc(F)c23)CCN1C(=O)c1ccccc1 (stereo not drawn),35%,13%,19 ×10⁻⁶ cm/s,–,–,–
C[C@@H]1CN(C(=O)c2ccccc2)CCN1C(=O)C(=O)c1c[nH]c2cccc(F)c12,74%,2%,5.4 ×10⁻⁶ cm/s,–,–,–
CC(C)C1CN(C(=O)c2ccccc2)CCN1C(=O)C(=O)c1c[nH]c2cccc(F)c12 (stereo not drawn),59%,31%,16.5 ×10⁻⁶ cm/s,–,–,–
C[C@@H]1CN(C(=O)c2ccccc2)C[C@H](C)N1C(=O)C(=O)c1c[nH]c2cccc(F)c12,55%,2%,< 1.5 ×10⁻⁶ cm/s,–,–,–
COc1cccc2[nH]cc(C(=O)C(=O)N3CCN(C(=O)c4ccccc4)CC3C)c12 (stereo not drawn),84%,72%,–,–,Not Active,–
COc1cccc2[nH]cc(C(=O)C(=O)N3CCN(C(=O)c4ccccc4)C[C@@H]3C)c12,98%,75%,–,–,Not Active,–
CC(C)CC1CN(C(=O)c2ccccc2)CCN1C(=O)C(=O)c1c[nH]c2cccc(F)c12 (stereo not drawn),38%,7%,17.1 ×10⁻⁶ cm/s,–,–,–
O=C(N[C@H]1CCCC[C@H]1NC(=O)c1ccccc1)C(=O)c1c[nH]c2cccc(F)c12 (relative stereo),–,–,–,30.5 µM,–,65 µM

# Now from value to compound, other results behind:
remaining at 10 min [1],remaining at 10 min [2],Papp [3],EC50 [4],permeability (Caco-2),Compound,CC50 at 72 h [5]
–,–,–,> 50 µM,–,O=C(NCCCNC(=O)c1ccccc1)C(=O)c1c[nH]c2cccc(F)c12,> 300 µM
–,–,–,> 50 µM,–,O=C(C(=O)N1CCCN(C(=O)c2ccccc2)CC1)c1c[nH]c2cccc(F)c12,> 300 µM
52%,11%,17.2 ×10⁻⁶ cm/s,–,–,CCCC1CN(C(=O)c2ccccc2)CCN1C(=O)C(=O)c1c[nH]c2cccc(F)c12 (stereo not drawn),–
29%,0%,15.4 ×10⁻⁶ cm/s,–,–,CCCCCC1CN(C(=O)c2ccccc2)CCN1C(=O)C(=O)c1c[nH]c2cccc(F)c12 (stereo not drawn),–
58%,44%,19 ×10⁻⁶ cm/s,–,–,CC(C)(C)C1CN(C(=O)C(=O)c2c[nH]c3cccc(F)c23)CCN1C(=O)c1ccccc1 (stereo not drawn),–
82%,12%,7.2 ×10⁻⁶ cm/s,–,–,CC1CN(C(=O)c2ccccc2)CCN1C(=O)C(=O)c1c[nH]c2cccc(F)c12 (stereo not drawn),–
50%,25%,15.4 ×10⁻⁶ cm/s,–,–,CCCC1CN(C(=O)C(=O)c2c[nH]c3cccc(F)c23)CCN1C(=O)c1ccccc1 (stereo not drawn),–
84%,56%,4.6 ×10⁻⁶ cm/s,–,–,COc1cccc2[nH]cc(C(=O)C(=O)N3CCN(C(=O)c4ccccc4)C[C@H]3C)c12,–
–,–,–,> 50 µM,–,O=C(C(=O)N1CC2CC1CN2C(=O)c1ccccc1)c1c[nH]c2cccc(F)c12 (stereo not drawn),> 300 µM
–,–,–,> 50 µM,–,O=C(NC1CCCC(NC(=O)c2ccccc2)C1)C(=O)c1c[nH]c2cccc(F)c12 (stereo not drawn),> 300 µM
–,–,–,> 50 µM,–,CN(CCCN(C)C(=O)c1ccccc1)C(=O)C(=O)c1c[nH]c2cccc(F)c12,> 300 µM
100%,32%,3.6 ×10⁻⁶ cm/s,–,–,CC1CN(C(=O)C(=O)c2c[nH]c3cccc(F)c23)CCN1C(=O)c1ccccc1 (stereo not drawn),–
69%,16%,7.3 ×10⁻⁶ cm/s,–,–,C[C@@H]1CN(C(=O)C(=O)c2c[nH]c3cccc(F)c23)C[C@H](C)N1C(=O)c1ccccc1,–
76%,59%,9.6 ×10⁻⁶ cm/s,–,–,C[C@@H]1CN(C(=O)c2ccccc2)[C@H](C)CN1C(=O)C(=O)c1c[nH]c2cccc(F)c12 (relative stereo),–
–,–,–,> 50 µM,–,O=C(N[C@H]1CCCC[C@@H]1NC(=O)c1ccccc1)C(=O)c1c[nH]c2cccc(F)c12 (relative stereo),> 300 µM
